Published values collected from several papers.
Protocols differ between the studies behind these lines.
Target: Protein-tyrosine kinase 2-beta (PTK2B, Homo sapiens, UniProt Q14289)

Compound | effect on | technique | concentration | remaining binding
CC1CCCN1c1nccc(-c2cnn3ncccc23)n1 (stereo not drawn) | binding |  | 1 µM | 100%
Cc1cnc(Nc2ccc(C(=O)N3CCC(N4CCCC4)CC3)cc2)nc1-c1cc2ccccc2s1 | binding | competition with immobilised ligand | 1 µM | 28%
CCN1CCN(Cc2ccc(C(=O)Nc3ccc(C)c(Oc4ccc5c(c4)CC(=O)N5)c3)cc2C(F)(F)F)CC1 | binding | competition with immobilised ligand | 1 µM | 49%
C[C@H](c1cccc(C#N)c1)n1cc(Cl)cc(C(N)=O)c1=N | cell-free assay | competition with immobilised ligand | 1 µM | 100%
O=C(c1ccc(Nc2ncc(Cl)c(-c3cc4ccccc4s3)n2)cc1)N1CCC(N2CCCC2)CC1 | binding | competition with immobilised ligand | 1 µM | 40%
CC(C)CC(=O)N1CCc2nc(-c3ccc(Br)cc3)nc(N(C)Cc3ccccc3)c2C1 | cell-free assay | competition with immobilised ligand | 0.1 µM | 100%
O=C(c1ccc(Nc2nccc(-c3cc4ccccc4s3)n2)cc1)N1CCC(N2CCCC2)CC1 | binding | competition with immobilised ligand | 1 µM | 81%
CN(C)c1nccc(-c2cnc3ncccn23)n1 | binding |  | 1 µM | 92%
O=C(NCC1CCOCC1)c1n[nH]cc1NC(=O)c1c(F)cccc1F | binding | competition with immobilised ligand | 1 µM | 100%
Cn1cc(Cl)c2c(Oc3c(F)cc(Nc4cc(Cl)nc(N)n4)cc3F)ccnc21 | cell-free assay | competition with immobilised ligand | 0.1 µM | 100%
c1cncc(-c2cccc(Nc3nccc(NC4CCCCC4)n3)c2)c1 | binding | competition with immobilised ligand | 10 µM | 63%
COc1cnc(Nc2cccc(S(N)(=O)=O)c2)nc1N1CCN(c2ccccc2)CC1 | binding | competition with immobilised ligand | 1 µM | 89%
O=C(NC[C@@H]1[C@H]2CN(C(=O)OCc3cc(C(F)(F)F)cc(C(F)(F)F)c3)C[C@@H]12)c1ccc2[nH]nnc2c1 | cell-free assay | competition with immobilised ligand | 1 µM | 85%
COc1ccnn2ncc(-c3ccnc(N(C)C)n3)c12 | binding |  | 1 µM | 100%
CC(=O)c1c(NS(C)(=O)=O)c2cc(-c3ccc(Cl)cc3)c(-c3ccc(Cl)cc3Cl)nc2n(C)c1=O | cell-free assay | competition with immobilised ligand | 1 µM | 100%
CN(C)c1ncc(F)c(-c2cnn3ncccc23)n1 | binding |  | 1 µM | 100%
C=CC(=O)N1CCC(C(=O)NCC(=O)N2CCN(c3nc(-c4cnc(N)nc4C(F)F)nc(N4CCOCC4)n3)CC2)CC1 | binding | competition with immobilised ligand | 1 µM | 100%
N[C@H]1CCN(c2nccc(-c3cnn4ncccc34)n2)C1 | binding |  | 1 µM | 100%
CN(C)C(=O)Cn1cc(-c2nc([C@@](C)(c3ccc(-c4cnc(N)nc4)cc3)C3CC3)no2)cn1 | cell-free assay | competition with immobilised ligand | 1 µM | 87%
CN(C)c1nccc(-c2cnn3ncccc23)n1 | binding |  | 1 µM | 87%
FC(F)(F)Oc1cccc(-c2cnc3ccc(-c4ccncc4)nn23)c1 | cell-free assay | competition with immobilised ligand | 5 µM | 76%
